Assay results published in paper PMC9091619 (RSC Advances, 2018).
Where two headings read alike, the source gives them in different places.

What was measured:
HL-60 (leukemia) cells = test: In vitro cytotoxicity, MTT/MTS cell viability assay, HL-60; assay type: cell-based, human; conditions: read-out: IC50 ± SD, HL-60
In short: (§1)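 Human cancer lines from ATCC, grown in RPMI-1640 or DMEM with 10% FBS at 37 °C, 5% CO2. Seeding at 1 × 10^5 cells per mL: adherent cells 12 h before dosing, suspension cells at dosing. 48 h exposure to graded concentrations, in triplicate; cisplatin and paclitaxel as positive controls. MTS added for 4 h at 37 °C, lysis in 20% SDS–50% DMF, OD 490 nm. IC50 by Reed and Muench's method.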

[1] = tested on: SW480 (colon cancer) cells; test: In vitro cytotoxicity, MTT/MTS cell viability assay, SW480; assay type: cell-based, human; conditions: read-out: IC50 ± SD, SW480
In short: as §1

[2] = tested on: five human cancer cell lines (HL-60, SMMC-7721, A-549, MCF-7 and SW480); test: Cytotoxicity against the panel of five tested cancer cell lines; assay type: cell-based; conditions: for IC50: Homo sapiens, read-out: IC50 against all the tested cancer cell lines; for cytotoxicity against the tested cancer cell lines (in words): five tested cancer cell lines
In short: as §1

[3] = tested on: A-549 (lung cancer) cells; test: In vitro cytotoxicity, MTT/MTS cell viability assay, A-549; assay type: cell-based, human; conditions: read-out: IC50 ± SD, A-549
In short: as §1

[4] = tested on: MCF-7 (breast cancer) cells; test: In vitro cytotoxicity, MTT/MTS cell viability assay, MCF-7; assay type: cell-based, human; conditions: read-out: IC50 ± SD, MCF-7
In short: as §1

[5] = tested on: SMMC-7721 (hepatoma cells); test: In vitro cytotoxicity, MTT/MTS cell viability assay, SMMC-7721; assay type: cell-based, human; conditions: read-out: IC50 ± SD, SMMC-7721
In short: as §1

[6] = tested on: human normal pulmonary epithelial cells (BEAS-2B); test: Growth inhibitory effect on normal cells, BEAS-2B; assay type: cell-based; conditions: for IC50: read-out: IC50 ± SD, BEAS-2B

Molecule	IC50 (HL-60 (leukemia) cells; Homo sapiens, HL-60, 48 h)	IC50 ([1]; Homo sapiens, SW480, 48 h)	IC50 [2]	cytotoxicity against the tested cancer cell lines (in words) [2]	IC50 ([3]; Homo sapiens, A549, 48 h)	IC50 ([4]; Homo sapiens, MCF7, 48 h)	IC50 ([5]; Homo sapiens, SMMC-7721, 48 h)	IC50 (HL-60 (leukemia) cells; HL-60 cells, 48 h exposure)	IC50 ([1]; SW480 cells, 48 h exposure)	IC50 ([3]; A-549 cells, 48 h exposure)	IC50 ([4]; MCF-7 cells, 48 h exposure)	IC50 ([6]; BEAS-2B normal pulmonary epithelial cells)	IC50 ([5]; SMMC-7721 cells, 48 h exposure)	IC50 ([6]; Homo sapiens, BEAS-2B)	toxicity to BEAS-2B cells (in words) ([6]; BEAS-2B normal cells)
COc1c(O)cc2oc3cc(O)c(CC(O)C(C)(C)O)c(O)c3c(=O)c2c1CC(O)C(C)(C)O (stereo not drawn) [Compound 2c, 1,3,6-Trihydroxy-7-methoxy-2,8-bis(2,3-dihydroxy-3-methylbutyl)-9H-xanthen-9-one]	> 40 µM	> 40 µM	> 40 µM	completely disappeared	> 40 µM	> 40 µM	> 40 µM	–	–	–	–	–	–	–	–
COc1cc2oc3cc(OC)c(OC)c(CC=C(C)C)c3c(=O)c2c(OC)c1CC(OC)C(C)(C)OC (stereo not drawn) [Compound 2i, 2-(2,3-Dimethoxy-3-methylbutyl)-1,3,6,7-tetramethoxy-8-(3-methylbut-2-en-1-yl)-9H-xanthen-9-one]	> 40 µM	> 40 µM	–	disappearance of cytotoxicity	> 40 µM	> 40 µM	> 40 µM	–	–	–	–	–	–	–	–
Mangostanin [Compound 2m]	–	–	–	slightly decreased activity or comparative activity	–	–	–	> 40 µM	> 40 µM	> 40 µM	> 40 µM	–	–	–	–
N.N.[Cl][Pt][Cl] [DDP, Cisplatin, reference compound]	–	–	–	–	–	–	–	3.19 ± 0.18 µM	14.8 ± 2.15 µM	13.8 ± 0.74 µM	28.4 ± 3.71 µM	> 40 µM	18 ± 0.49 µM	–	–
O=c1c2ccc(O)cc2oc2cc(O)cc(O)c12 [Compound 2u, 1,3,6-Trihydroxy-9H-xanthen-9-one]	> 40 µM	> 40 µM	–	–	> 40 µM	> 40 µM	> 40 µM	–	–	–	–	–	–	–	–
COc1c(O)cc2oc3cc(O)c(CC(O)C(C)(C)O)c(O)c3c(=O)c2c1CCC(C)C (stereo not drawn) [Compound 2d, 1,3,6-Trihydroxy-2-(2,3-dihydroxy-3-methylbutyl)-7-methoxy-8-isopentyl-9H-xanthen-9-one]	21.6 ± 2.41 µM	> 40 µM	–	slightly decreased activity or comparative activity	36 ± 0.99 µM	> 40 µM	26.9 ± 3.75 µM	–	–	–	–	–	–	> 40 µM	–
COc1c(O)cc2oc3cc(O)c(CC(O)C(C)(C)O)c(O)c3c(=O)c2c1CC=C(C)C (stereo not drawn) [Compound 2a, 1,3,6-Trihydroxy-2-(2,3-dihydroxy-3-methylbutyl)-7-methoxy-8-(3-methyl-2-butenyl)xanthone]	18.2 ± 0.48 µM	> 40 µM	–	slightly decreased activity or comparative activity	19.8 ± 1.42 µM	23.7 ± 0.64 µM	23.4 ± 1.29 µM	–	–	–	–	–	–	18.3 ± 0.51 µM	–
COc1cccc2c1C(=O)c1c(O)c3c(c(O)c1C2=O)C[C@@](O)(C(=O)CO)C[C@@H]3O[C@H]1C[C@H](N)[C@H](O)[C@H](C)O1 [ADM, Adriamycin, reference compound]	0.14 µM	0.11 ± 0.01 µM	–	–	0.3 ± 0.01 µM	0.9 ± 0.02 µM	0.9 ± 0.03 µM	–	–	–	–	–	–	> 40 µM	–
COc1c(O)cc2oc3cc(O)c(CCC(C)(C)O)c(O)c3c(=O)c2c1CC=C(C)C [Compound 2n, 1,3,6-Trihydroxy-2-(3-hydroxy-3-methylbutyl)-7-methoxy-8-(3-methylbut-2-en-1-yl)-9H-xanthen-9-one]	14.4 ± 0.05 µM	22.7 ± 2.35 µM	–	slightly decreased activity or comparative activity	17 ± 0.77 µM	24.6 ± 0.47 µM	26.3 ± 1.04 µM	–	–	–	–	–	–	29.3 ± 1.02 µM	–
COc1c(O)cc2oc3cc(O)c(CC=C(C)C)c(O)c3c(=O)c2c1CC1OC1(C)C (stereo not drawn) [Compound 2l, 1-((3,3-Dimethyloxiran-2-yl)methyl)-3,6,8-trihydroxy-2-methoxy-7-(3-methylbut-2-en-1-yl)-9H-xanthen-9-one]	> 40 µM	> 40 µM	> 40 µM	–	> 40 µM	> 40 µM	> 40 µM	–	–	–	–	–	–	–	–
COc1c(O)cc2oc3cc(O)c(CC=C(C)C)c(O)c3c(=O)c2c1CC(O)C(C)(C)O (stereo not drawn) [Compound 2b, 1,3,6-Trihydroxy-2-(3-methyl-2-butenyl)-7-methoxy-8-(2,3-dihydroxy-3-methylbutyl)xanthone]	> 40 µM	> 40 µM	> 40 µM	–	> 40 µM	> 40 µM	> 40 µM	–	–	–	–	–	–	–	–
COc1c(O)cc2oc3cc(O)c(CCC(C)C)c(O)c3c(=O)c2c1CC(O)C(C)(C)O (stereo not drawn) [Compound 2e, 1,3,6-Trihydroxy-2-isopentyl-7-methoxy-8-(2,3-dihydroxy-3-methylbutyl)-9H-xanthen-9-one]	18.7 ± 0.23 µM	> 40 µM	–	–	> 40 µM	> 40 µM	> 40 µM	–	–	–	–	–	–	> 40 µM	non-cytotoxic
COc1cc2oc3cc(OC)c(OC)c(CCC(C)C)c3c(=O)c2c(OC)c1CC(OC)C(C)(C)OC (stereo not drawn) [Compound 2j, 2-(2,3-Dimethoxy-3-methylbutyl)-8-isopentyl-1,3,6,7-tetramethoxy-9H-xanthen-9-one]	> 40 µM	> 40 µM	–	disappearance of cytotoxicity	> 40 µM	> 40 µM	> 40 µM	–	–	–	–	–	–	–	–
